Values joined by “and” are separate entries in the source; they are usually repeats but may differ in a detail not shown here. Equal entries are not always repeated.
How the values were obtained:
Type in all cases: toxicity, cell-based
HEK-293T [1] = test: Incucyte cell viability with HEK293T; details: human, 10 µM, compound concentration 10 uM; further: filed as whole numbers so only -1 and 0 and 1 occur
Fibroblast [2] = test: Multiplex assay against human fibroblast; details: 10 µM, compound concentration 10 uM
Procedure, shortened: (§1)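 Hoechst33342, BioTracker Green Microtubule Cytoskeleton Dye, MitoTracker Red and Annexin V Alexa Fluor 680 were added to live cells at seeding, and imaging on a CQ1 microscope at 37°C and 5% CO2 followed compound addition. Gating by CellPathfinder machine learning separated cells into Hoechst high-intensity objects or normal cells, then normal cells into healthy, pyknosed or fragmented nuclei, then pyknosed cells into mitotic or apoptotic. Per cents of healthy-nucleus cells are reported for the tubulin, mitochondrial-mass and membrane-permeability phenotypes.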

HEK-293T [3] = test: Multiplex assay against HEK293T; details: human, 10 µM, compound concentration 10 uM; procedure, shortened: as §1;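 on Population Tubulin-Different-Phenotype (%): share of the cells with healthy nuclei that show this phenotype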
U2OS [4] = test: Multiplex assay against U2OS; details: human, 10 µM, compound concentration 10 uM; procedure, shortened: as §1
U2OS [5] = test: Incucyte cell viability with U2OS; details: human, 10 µM, compound concentration 10 uM; further: filed as whole numbers so only -1 and 0 and 1 occur
Fibroblast [6] = test: Incucyte cell viability with human fibroblast; details: 10 µM, compound concentration 10 uM; further: filed as whole numbers so only -1 and 0 and 1 occur
[7] = 0 h, replicate number 1, timepoint 0 hours
[8] = 12 h, replicate number 1, timepoint 12 hours
[9] = 18 h, replicate number 1, timepoint 18 hours
[10] = 24 h, replicate number 1, timepoint 24 hours

CN1CCN(Cc2ccc(-c3cnc4[nH]cc(-c5ccc6[nH]ccc6c5)c4c3)cc2)CC1
Growth Rate (HEK-293T [1]; [7]): 0
Growth Rate (HEK-293T [1]; 6 h, replicate number 2, timepoint 6 hours): 0
Growth Rate (HEK-293T [1]; [8]): 0
Growth Rate (HEK-293T [1]; [9]): 0
Growth Rate (HEK-293T [1]; [10]): 0
Population Apoptotic (%) (Fibroblast [2]; 12 h, replicate 1): 47% and 85%
Population Fragmented Nuclei (%) (Fibroblast [2]; 12 h, replicate 1): 27% and 39% and 35%
Population Hoechst High Intensity Objects (%) (Fibroblast [2]; 12 h, replicate 1): 8% and 16% and 10%
Population Normal (%) (Fibroblast [2]; 12 h, replicate 1): 91% and 83% and 89%
Total Cell Count (Fibroblast [2]; 12 h, replicate 1): 208 and 291 and 107
Population Apoptotic (%) (Fibroblast [2]; 12 h, replicate 2): 50% and 73%
Population Mitotic Cells (%) (Fibroblast [2]; 12 h, replicate 2): 50% and 26%
Population Normal (%) (Fibroblast [2]; 12 h, replicate 2): 69% and 64% and 94%
Total Cell Count (Fibroblast [2]; 12 h, replicate 2): 113 and 71 and 76
Population Apoptotic (%) (Fibroblast [2]; 24 h, replicate 1): 73% and 68% and 81%
Population Fragmented Nuclei (%) (Fibroblast [2]; 24 h, replicate 1): 50% and 59% and 47%
Population Hoechst High Intensity Objects (%) (Fibroblast [2]; 24 h, replicate 1): 16% and 23% and 25%
Population Mitotic Cells (%) (Fibroblast [2]; 24 h, replicate 1): 26% and 31% and 18%
Population Normal (%) (Fibroblast [2]; 24 h, replicate 1): 83% and 76% and 75%
Population Apoptotic (%) (Fibroblast [2]; 24 h, replicate 2): 50% and 100%
Population Healthy Nuclei (%) (Fibroblast [2]; 24 h, replicate 2): 24% and 25% and 11%
Population Hoechst High Intensity Objects (%) (Fibroblast [2]; 24 h, replicate 2): 26% and 33% and 52%
Population Normal (%) (Fibroblast [2]; 24 h, replicate 2): 73% and 66% and 47%
Total Cell Count (Fibroblast [2]; 24 h, replicate 2): 136 and 91 and 73
Population Fragmented Nuclei (%) (Fibroblast [2]; 48 h, replicate 1): 75%
Population Healthy Nuclei (%) (Fibroblast [2]; 48 h, replicate 1): 13%
Population Hoechst High Intensity Objects (%) (Fibroblast [2]; 48 h, replicate 1): 28%
Population Membrane Permeable-Phenotype (%) (Fibroblast [2]; 48 h, replicate 1): 41%
Population Normal (%) (Fibroblast [2]; 48 h, replicate 1): 71%
Population Pyknosed Nuclei (%) (Fibroblast [2]; 48 h, replicate 1): 10%
Population Tubulin-Different-Phenotype (%) (Fibroblast [2]; 48 h, replicate 1): 58%
Total Cell Count (Fibroblast [2]; 48 h, replicate 1): 121
Population Apoptotic (%) (Fibroblast [2]; 48 h, replicate 2): 100%
Population Fragmented Nuclei (%) (Fibroblast [2]; 48 h, replicate 2): 79%
Population Healthy Nuclei (%) (Fibroblast [2]; 48 h, replicate 2): 11%
Population Hoechst High Intensity Objects (%) (Fibroblast [2]; 48 h, replicate 2): 40%
Population Membrane Permeable-Phenotype (%) (Fibroblast [2]; 48 h, replicate 2): 0%
Population Mitochondria Different-Phenotype (%) (Fibroblast [2]; 48 h, replicate 2): 0%
Population Mitotic Cells (%) (Fibroblast [2]; 48 h, replicate 2): 0%
Population Normal (%) (Fibroblast [2]; 48 h, replicate 2): 59%
Population Pyknosed Nuclei (%) (Fibroblast [2]; 48 h, replicate 2): 8%
Population Tubulin-Different-Phenotype (%) (Fibroblast [2]; 48 h, replicate 2): 50%
Total Cell Count (Fibroblast [2]; 48 h, replicate 2): 57
Population Fragmented Nuclei (%) (HEK-293T [3]; 12 h, replicate 1): 11% and 13% and 21%
Population Hoechst High Intensity Objects (%) (HEK-293T [3]; 12 h, replicate 1): 16% and 24% and 18%
Population Membrane Permeable-Phenotype (%) (HEK-293T [3]; 12 h, replicate 1): 20% and 12% and 28%
Population Normal (%) (HEK-293T [3]; 12 h, replicate 1): 83% and 75% and 81%
Population Pyknosed Nuclei (%) (HEK-293T [3]; 12 h, replicate 1): 59% and 81%
Population Membrane Permeable-Phenotype (%) (HEK-293T [3]; 12 h, replicate 2): 0% and 15%
Population Normal (%) (HEK-293T [3]; 12 h, replicate 2): 87% and 97%
Population Tubulin-Different-Phenotype (%) (HEK-293T [3]; 12 h, replicate 2): 66% and 53% and 95%
Population Fragmented Nuclei (%) (HEK-293T [3]; 24 h, replicate 1): 16%
Population Hoechst High Intensity Objects (%) (HEK-293T [3]; 24 h, replicate 1): 29% and 32% and 15%
Population Membrane Permeable-Phenotype (%) (HEK-293T [3]; 24 h, replicate 1): 11% and 15%
Population Normal (%) (HEK-293T [3]; 24 h, replicate 1): 70% and 67% and 84%
Population Membrane Permeable-Phenotype (%) (HEK-293T [3]; 24 h, replicate 2): 0% and 8% and 9%
Population Normal (%) (HEK-293T [3]; 24 h, replicate 2): 78% and 93%
Population Apoptotic (%) (HEK-293T [3]; 48 h, replicate 1): 90%
Population Fragmented Nuclei (%) (HEK-293T [3]; 48 h, replicate 1): 29%
Population Healthy Nuclei (%) (HEK-293T [3]; 48 h, replicate 1): 3%
Population Hoechst High Intensity Objects (%) (HEK-293T [3]; 48 h, replicate 1): 31%
Population Membrane Permeable-Phenotype (%) (HEK-293T [3]; 48 h, replicate 1): 0%
Population Mitotic Cells (%) (HEK-293T [3]; 48 h, replicate 1): 9%
Population Normal (%) (HEK-293T [3]; 48 h, replicate 1): 68%
Population Pyknosed Nuclei (%) (HEK-293T [3]; 48 h, replicate 1): 66%
Population Tubulin-Different-Phenotype (%) (HEK-293T [3]; 48 h, replicate 1): 80%
Total Cell Count (HEK-293T [3]; 48 h, replicate 1): 216
Population Apoptotic (%) (HEK-293T [3]; 48 h, replicate 2): 96%
Population Fragmented Nuclei (%) (HEK-293T [3]; 48 h, replicate 2): 17%
Population Healthy Nuclei (%) (HEK-293T [3]; 48 h, replicate 2): 7%
Population Hoechst High Intensity Objects (%) (HEK-293T [3]; 48 h, replicate 2): 18%
Population Membrane Permeable-Phenotype (%) (HEK-293T [3]; 48 h, replicate 2): 22%
Population Mitochondria Different-Phenotype (%) (HEK-293T [3]; 48 h, replicate 2): 100%
Population Mitotic Cells (%) (HEK-293T [3]; 48 h, replicate 2): 3%
Population Normal (%) (HEK-293T [3]; 48 h, replicate 2): 81%
Population Pyknosed Nuclei (%) (HEK-293T [3]; 48 h, replicate 2): 75%
Population Tubulin-Different-Phenotype (%) (HEK-293T [3]; 48 h, replicate 2): 100%
Total Cell Count (HEK-293T [3]; 48 h, replicate 2): 158
Population Apoptotic (%) (U2OS [4]; 12 h, replicate 1): 81% and 75%
Population Hoechst High Intensity Objects (%) (U2OS [4]; 12 h, replicate 1): 11% and 4% and 8%
Population Membrane Permeable-Phenotype (%) (U2OS [4]; 12 h, replicate 1): 87% and 74% and 69%
Population Mitochondria Different-Phenotype (%) (U2OS [4]; 12 h, replicate 1): 64% and 37%
Population Mitotic Cells (%) (U2OS [4]; 12 h, replicate 1): 18% and 24% and 25%
Population Normal (%) (U2OS [4]; 12 h, replicate 1): 88% and 95% and 91%
Total Cell Count (U2OS [4]; 12 h, replicate 1): 171 and 167 and 190
Population Fragmented Nuclei (%) (U2OS [4]; 12 h, replicate 2): 17% and 14% and 13%
Population Hoechst High Intensity Objects (%) (U2OS [4]; 12 h, replicate 2): 6% and 15%
Population Membrane Permeable-Phenotype (%) (U2OS [4]; 12 h, replicate 2): 40% and 72% and 63%
Population Mitochondria Different-Phenotype (%) (U2OS [4]; 12 h, replicate 2): 100% and 96% and 36%
Population Normal (%) (U2OS [4]; 12 h, replicate 2): 94% and 84%
Total Cell Count (U2OS [4]; 12 h, replicate 2): 76 and 116 and 120
Population Apoptotic (%) (U2OS [4]; 24 h, replicate 1): 98% and 93% and 64%
Population Membrane Permeable-Phenotype (%) (U2OS [4]; 24 h, replicate 1): 100% and 90% and 39%
Population Normal (%) (U2OS [4]; 24 h, replicate 1): 90% and 76% and 93%
Total Cell Count (U2OS [4]; 24 h, replicate 1): 166 and 199 and 279
Population Apoptotic (%) (U2OS [4]; 24 h, replicate 2): 95% and 100% and 66%
Population Membrane Permeable-Phenotype (%) (U2OS [4]; 24 h, replicate 2): 40%
Population Mitochondria Different-Phenotype (%) (U2OS [4]; 24 h, replicate 2): 39%
Population Normal (%) (U2OS [4]; 24 h, replicate 2): 81% and 66% and 89%
Population Tubulin-Different-Phenotype (%) (U2OS [4]; 24 h, replicate 2): 18%
Total Cell Count (U2OS [4]; 24 h, replicate 2): 122 and 91 and 140
Population Apoptotic (%) (U2OS [4]; 48 h, replicate 1): 100%
Population Fragmented Nuclei (%) (U2OS [4]; 48 h, replicate 1): 31%
Population Healthy Nuclei (%) (U2OS [4]; 48 h, replicate 1): 2%
Population Hoechst High Intensity Objects (%) (U2OS [4]; 48 h, replicate 1): 14%
Population Membrane Permeable-Phenotype (%) (U2OS [4]; 48 h, replicate 1): 66%
Population Mitochondria Different-Phenotype (%) (U2OS [4]; 48 h, replicate 1): 100%
Population Mitotic Cells (%) (U2OS [4]; 48 h, replicate 1): 0%
Population Normal (%) (U2OS [4]; 48 h, replicate 1): 85%
Population Pyknosed Nuclei (%) (U2OS [4]; 48 h, replicate 1): 66%
Population Tubulin-Different-Phenotype (%) (U2OS [4]; 48 h, replicate 1): 100%
Total Cell Count (U2OS [4]; 48 h, replicate 1): 148
Population Fragmented Nuclei (%) (U2OS [4]; 48 h, replicate 2): 8%
Population Healthy Nuclei (%) (U2OS [4]; 48 h, replicate 2): 64%
Population Hoechst High Intensity Objects (%) (U2OS [4]; 48 h, replicate 2): 24%
Population Membrane Permeable-Phenotype (%) (U2OS [4]; 48 h, replicate 2): 100%
Population Normal (%) (U2OS [4]; 48 h, replicate 2): 75%
Population Pyknosed Nuclei (%) (U2OS [4]; 48 h, replicate 2): 27%
Population Tubulin-Different-Phenotype (%) (U2OS [4]; 48 h, replicate 2): 95%
Total Cell Count (U2OS [4]; 48 h, replicate 2): 80
Growth Rate (U2OS [5]; 0 h, replicate number 2, timepoint 0 hours): 0
Growth Rate (U2OS [5]; [8]): 1
Growth Rate (U2OS [5]; [9]): 0
Growth Rate (U2OS [5]; [10]): 0
Growth Rate (Fibroblast [6]; [7]): 0
Growth Rate (Fibroblast [6]; [8]): 0
Growth Rate (Fibroblast [6]; [9]): 0
Growth Rate (Fibroblast [6]; [10]): 0

From ChEMBL document CHEMBL4689842, “EUbOPEN Chemogenomics Library wave 1” (2021)
